The conditions of data set [1]: in previous studies, no reference given; cited from earlier work.
The next data set has as its system PSMA monomer. As to the kind of experiment: Phage-based ELISA, binding to PSMA monomer. The settings on record: Figure 1, standard error (n = 3). For orientation: An ELISA detects its analyte on a solid surface through an enzyme-linked reagent.
For the next data set, the target named is PSMA (Homo sapiens, UniProt Q04609). As to the kind of experiment: Biosensing. The data set is classed as binding. The essentials: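 Virus-PEDOT films, with ligand-displaying phage either unwrapped or wrapped with a chemically synthesized ligand wrapper, were exposed to a series of PSMA dimer concentrations. The read-out was relative impedance change (ΔR/Ro) versus frequency, with noise taken as the SD of five impedance measurements. Controls were films with control phage, ligand-free films, and films with wrapper alone; transferrin receptor served as a specificity target. Kd, Hill n and LOD came from Hill fits.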

A further data set concerns PSMA dimer. As to the kind of experiment: Phage-based ELISA, binding to PSMA dimer. The note with it: as shown in Figure 1.

“Also recorded” adds a separate entry of the source.

PSMA, sequence (Q04609 whole entry): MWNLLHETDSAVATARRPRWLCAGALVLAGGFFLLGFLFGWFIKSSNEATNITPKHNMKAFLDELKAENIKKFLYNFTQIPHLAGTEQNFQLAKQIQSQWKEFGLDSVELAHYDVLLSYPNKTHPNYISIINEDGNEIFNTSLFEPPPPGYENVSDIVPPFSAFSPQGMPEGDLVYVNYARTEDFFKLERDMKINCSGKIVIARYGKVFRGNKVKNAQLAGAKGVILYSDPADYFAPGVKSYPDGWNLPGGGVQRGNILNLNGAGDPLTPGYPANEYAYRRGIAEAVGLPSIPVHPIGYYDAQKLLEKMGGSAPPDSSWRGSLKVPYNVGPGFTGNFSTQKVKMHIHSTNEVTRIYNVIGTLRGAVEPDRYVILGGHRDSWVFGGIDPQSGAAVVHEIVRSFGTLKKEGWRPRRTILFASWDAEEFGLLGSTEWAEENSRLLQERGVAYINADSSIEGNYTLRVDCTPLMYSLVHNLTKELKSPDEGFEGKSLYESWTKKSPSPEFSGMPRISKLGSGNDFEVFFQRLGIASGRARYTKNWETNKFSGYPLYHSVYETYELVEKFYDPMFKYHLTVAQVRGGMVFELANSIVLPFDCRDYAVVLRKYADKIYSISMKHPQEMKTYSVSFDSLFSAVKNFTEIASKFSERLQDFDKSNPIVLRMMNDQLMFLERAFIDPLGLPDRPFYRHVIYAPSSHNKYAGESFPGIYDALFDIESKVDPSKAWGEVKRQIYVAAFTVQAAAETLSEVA

As to SECVEVFQNSCDW [compound 2], the solubility in water result in data set [1] was “limited solubility in water”.

On to CALCEFLG [phage-1], for which the “binding to the PSMA monomer (ELISA)” value with PSMA monomer is “Neither phage-displayed ligand binds with significant affinity to the PSMA monomer”.

As for SECVEVFQNSCDW [phage-2], in the data set on PSMA monomer, the “binding to the PSMA monomer (ELISA)” value was “Neither phage-displayed ligand binds with significant affinity to the PSMA monomer”. In addition, the “LOD (calculated)” value at PSMA (PBF, defined as 3x over background signal, calculated from line fits to the data in Figure 4F) is 6 nM. In addition, the cooperative binding entry on PSMA (from n-values obtained >1, Hill fit, PBF) is reported as “can access cooperative binding”.

On to CALCEFLG [KCS-1], for which, on PSMA (EIS, PBF-Tween buffer, PEDOT films), the “binding to PSMA / change in impedance, negative controls” value was “no significant binding to PSMA; also recorded: negligible change in impedance caused by the wrapper”.

Take CALCEFLG [compound 1]: the solubility in water result in data set [1] is “limited solubility in water”. Besides, the “apparent affinity for PSMA, peptide 1 versus peptide 2” value in the data set on PSMA dimer is recorded as “much lower apparent affinity for PSMA than peptide 2”.

(Values after article PMC3683571 (Journal of the American Chemical Society, 2013).)
